Screening results from PubChem.
Sampled rows, rich in hits. Any-hit rate of the full collection: about 2%.
NR2E3 ag-1: activates human NR2E3 receptor. Q9Y5X4. CHO-S Gal4-NCOR/VP16-NR2E3 two-hybrid, luciferase. inhibition of corepressor binding, % at 3.98 µM. 360,000 tested, 0.35% active. AID 602229;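 active = inhibition above the mean of all tested compounds plus 3 SD, cut at about 70% in these data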;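 also: higher means lower luciferase signal from less NR2E3 corepressor binding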
Target sequence (Q9Y5X4 whole entry, looked up, the tested form may be a part): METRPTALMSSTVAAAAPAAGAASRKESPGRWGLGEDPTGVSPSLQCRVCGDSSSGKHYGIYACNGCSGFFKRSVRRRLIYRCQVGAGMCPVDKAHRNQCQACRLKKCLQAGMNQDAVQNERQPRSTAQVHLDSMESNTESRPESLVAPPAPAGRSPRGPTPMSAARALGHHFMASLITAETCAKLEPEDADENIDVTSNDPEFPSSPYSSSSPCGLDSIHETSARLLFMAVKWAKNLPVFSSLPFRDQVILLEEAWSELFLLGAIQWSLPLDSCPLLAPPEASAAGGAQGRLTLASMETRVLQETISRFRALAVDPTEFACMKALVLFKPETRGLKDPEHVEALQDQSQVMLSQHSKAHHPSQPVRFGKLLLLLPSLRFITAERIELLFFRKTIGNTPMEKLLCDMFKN
EBV LMP1 NFkB: Epstein-Barr LMP1 NF-kappaB reporter inhibition. LMP1-induced NF-kappaB luciferase reporter cells, luminescence. 350,000 tested, 0.69% active. AID 504558. inhibition, % at 12.5 µM; in the data active = inhibition above about 41%
HIF act: HIF pathway transcriptional activation; U2OS HRE-luciferase reporter, luminescence; normalized: DMSO 0%, desferrioxamine 100%; activation, % at 7.5 µM (by protocol); 300,000 tested, 0.32% active; AID 1910;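 active = mean activation of at least 10% of the iron chelator positive control signal, with at least half of replicates also reaching 10%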
NR2E3 ag-2: NR2E3 (human) agonism. GST-NR2E3/biotin-RetCOR TR-FRET, 1536-well. inhibition of corepressor binding, % at 4.78 µM. Q9Y5X4. AID 2300. 320,000 tested, 0.12% active;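 active = percent inhibition above the cutoff of mean plus 3 SD of all tested compounds, set per screening campaign, cut at about 20% in these data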
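System: GST-tagged NR2E3 plus biotinylated RetCOR corepressor; Amount: 1.35 nM GST-tagged NR2E3 final; Dosing: single nominal compound dose of 4.8 µM; Schedule: 5 h incubation at 4 °C; Technique: TR-FRET with europium anti-GST and streptavidin-D2, 340 nm excitation; Controls: biotin wells as high control, 0.6% DMSO wells as low control.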
TROY NFkB inh: blocks TROY-dependent signaling in reporter cells. AID 1347056. inhibition, % at 10 µM. Q293 LMP1-TROYcd NF-kB luciferase reporter, 4 h. 360,000 tested, 0.98% active;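 active = compounds whose plate-normalised and pattern-corrected inhibition of the luciferase reporter signal at the single screening dose is 50% or more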
Large screens that a line does not name were inactive.

CC(C)=CCCC(C)N(C=O)C(C)CCC=C(C)C (configuration not stated)	TROY NFkB inh 50.1
O=[N+]([O-])c1nn(-c2ccc3c(c2)OCCO3)n(O)c1=NCCCO	none
CCOC(=O)CSc1nc2cccnc2n1-c1ccc(F)cc1	TROY NFkB inh 60.7
CCOC(=O)C1CCCN(C(=O)c2ccc(F)c(C)c2)CC1 (configuration not stated)	none (no result: EBV LMP1 NFkB, HIF act, NR2E3 ag-2)
Cc1ccc(-c2cc3c(N=O)c4ccccc4c-3n[nH]2)cc1	EBV LMP1 NFkB 63.1, TROY NFkB inh 88.1
CCOC(=O)[C@H]1[C@H]2COc3ccc(C)cc3[C@@H]2N2C(=O)CN(Cc3ccc(OC)cc3)C(=O)[C@@]12C	EBV LMP1 NFkB 45 (no result: HIF act)
O=C(Nc1ccn(Cc2ccccc2F)n1)c1ccc(COc2ccccc2Cl)cc1	TROY NFkB inh 53.2
CC1Sc2ccc(C(=O)N(CCc3ccccc3)Cc3ccccc3)cc2NC1=O (configuration not stated)	none (no result: HIF act, NR2E3 ag-2)
Cc1ccn2cc(C(=O)N3CCN(c4cnn(-c5ccccc5)c(=O)c4Cl)CC3)nc2c1	none (no result: HIF act)
Cc1cc(C)n(-c2nc3ccccc3c(=O)n2OCC#N)n1	HIF act 14 (no result: NR2E3 ag-2)
COc1ccc(-n2nc3c(c2NC(=O)CCCl)CSC3)cc1	none (no result: NR2E3 ag-2)
O=C(Nc1ccccc1)C1=C[C@@H](c2ccccc2)C[C@@H](OCc2ccc(CO)cc2)O1	none
Cc1cc(=O)c2cccc(Br)c2[nH]1	none (no result: TROY NFkB inh)
O=C(CN1C(=O)NC2(CCCCC2)C1=O)NCC(=O)Nc1ccc(F)c(F)c1	none
Cn1c(=O)c(C(=O)N2CCc3ccccc32)cc2cccnc21	none
Cc1cc(/C=N/Nc2ncnc(N)c2[N+](=O)[O-])c(C)n1-c1ccccc1	EBV LMP1 NFkB 78.5, TROY NFkB inh 83.4 (no result: HIF act)
CNc1nc(NCc2cccc(OC)c2)c2sccc2n1	none (no result: EBV LMP1 NFkB, HIF act, NR2E3 ag-2)
COc1cc(/C=N/NC(=O)NC23CC4CC(CC(C4)C2)C3)ccc1OCC(N)=O	none
Cc1cc(/C=C2/C(=O)NN(c3ccccc3)C2=O)c(C)n1-c1cccc(O)c1	TROY NFkB inh 81
COc1ccc(-c2nc3ccccc3s2)cc1O	TROY NFkB inh 68
Cc1ccc(C(=O)N/C(=C\c2ccc3c(c2)OCO3)C(=O)N2CCOCC2)cc1	none
CC1(C(=O)NS(=O)(=O)c2cccc(OC(F)F)c2)CCN1C(=O)C1CCCCC1 (configuration not stated)	none (no result: EBV LMP1 NFkB, HIF act, NR2E3 ag-2)
CS(=O)(=O)c1nc(S(=O)(=O)c2ccc(Cl)cc2)c(NCCCN2CCCC2=O)s1	none
C=C[C@]1(C)C=C2CC[C@H]3[C@@](C)(CCC[C@@]3(C)C(=O)O)[C@@H]2CC1	none (no result: HIF act, NR2E3 ag-2)
COc1ccc(C(=O)/C(C#N)=N/Nc2cccc([N+](=O)[O-])c2)cc1	TROY NFkB inh 59 (no result: NR2E3 ag-2)
COc1ccccc1N(Cc1ccccc1)S(=O)(=O)c1cccc(C(=O)Nc2ccccn2)c1	none
OCC[C@@H]1C[C@H](O)[C@@H](O)[C@]2(OCCc3cc(C(F)(F)F)ccc32)O1	none (no result: HIF act, NR2E3 ag-2)
O=C(Nc1nnc(N2CCCCCC2)s1)c1cc(-c2ccc(Br)cc2)on1	EBV LMP1 NFkB 86.3
CCN(c1ccccc1)S(=O)(=O)c1ccc(Cl)c(NC(=O)Nc2ccc(Cl)cc2C#N)c1	EBV LMP1 NFkB 85.2
O=C(CCc1ccccc1)N/N=C/c1cc(Br)ccc1O	HIF act 12
S=C(NN=C1C2CC3CC(C2)CC1C3)Nc1ccccc1	EBV LMP1 NFkB 65, TROY NFkB inh 75
O=C(c1ccco1)N1CCN(S(=O)(=O)c2cccc(Cl)c2)CC1	none
CNc1c2cccc(C)c2nc2c(C(=O)NCCN(C)C)cccc12	EBV LMP1 NFkB 91 (no result: HIF act, NR2E3 ag-2)
Cc1cc(=O)oc2cc(Oc3ncccn3)ccc12	EBV LMP1 NFkB 44.9
Cn1cccc1C(=O)NC(=O)COC(=O)c1cc(S(=O)(=O)N2CCCCC2)ccc1Cl	HIF act 46
COc1ccccc1/C=C/C(=O)OCC(=O)NC(=O)NC1CCCC1	none (no result: HIF act, NR2E3 ag-2)
C=CCn1c2ccccc2c2nnc(SCCN3CCCCC3)nc21	none
Cn1c(=O)c(=O)n(C)c2cc(S(=O)(=O)N3CC(=O)N(CCc4ccccc4)C(=O)C3)ccc21	none
O=C1N=C(N2CCCC2)S/C1=C\C=C\c1ccccc1	TROY NFkB inh 72
c1ccc2c(c1)oc1c(NCCN3CCOCC3)ncnc12	none
